The values that follow come from publication PMC5965255 (Neoplasia (New York, N.Y.), 2016).

In brackets after ≈: the same amount, converted by molar mass.

Series [1] has as its system Panc-1-luc human pancreatic tumors implanted SC. In words: Antitumor activity in mice with subcutaneous Panc-1-luc tumors. The settings on record: IP twice a week; DHA-dFdC 50 mg/kg or molar equivalent doses. It is filed as in vivo, athymic nude mice. The method in brief:
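Male athymic nude mice (6-8 weeks) received SC injections of 5 × 10^6 Panc-1-luc cells in DMEM/Matrigel 1:1 (v/v) in the right flank. At 5-7 mm tumours (day 5), mice were randomised into 5 groups (n = 5-6). Groups got IP test compound at 50 mg/kg or molar equivalents. The vehicle was Tween 80/ethanol/water 1:0.52:8.48 with 5% w/v mannitol (dFdC in 5% mannitol). Dosing was twice weekly, up to six times. Caliper volumes were V = ½ × L1 × L2 × L2.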

The next series concerns Panc-1-luc cells. The settings on record: cited from earlier work.
Series [2] is described as follows: Pancreatic tissue levels and biodistribution after IV injection. It is filed as in vivo, BALB/c mice. Conditions: mouse pancreas, IV 75 mg/kg, noncompartmental. In short, it runs like this: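 Healthy female BALB/c mice (17-20 weeks) received 75 mg/kg IV in Tween 80/ethanol/5% mannitol aqueous solution. Mice were euthanized at six time points from 5 to 300, n = 3-4 each. Pancreas was homogenized, extracted with ethyl acetate and analysed by HPLC: methanol/1% acetic acid 85:15, 1.2 ml/min, detection 300 nm.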

For series [3] the following is noted: cited from earlier work.
For series [4], the system named is orthotopic Panc-1-luc pancreatic tumors. In words: Antitumor activity in mice with orthotopic Panc-1-luc tumors. It is filed as in vivo, athymic nude mice. In short, it runs like this: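 Male athymic nude mice (6-8 weeks) received ~50 μl of Panc-1-luc cells (~2 × 10^7/ml in 1:1 DMEM/Matrigel) into the pancreas under isoflurane anaesthesia. After four weeks, randomised (n = 5-7) to test compound (Tween 80/ethanol/water, 5% w/v mannitol), dFdC at molar equivalent (~0.087 […], 5% mannitol) or untreated. IP twice weekly, seven doses in total. Tumours dissected and weighed 30 days after first dose.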

In another series the test system is tumor cells in culture. The settings on record: many tumor cells in culture; cited from earlier work.
Another series relates to Panc-02 cells. The experiment in a line: MTT cytotoxicity assay. It is filed as cell-based, mouse. Conditions: Panc-02, high concentrations (10-100 μM). In short, it runs like this:
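Cells seeded at 1500/well and left overnight at 37°C, 5% CO2. Treated with serial concentrations of test compound, dFdC, DHA or 1:1 molar dFdC+DHA (lipids in DMSO, dFdC in medium). Exposure: Panc-1-luc 24 h, Panc-02 48 h, BxPC-3 72 h. In a separate Panc-02 run, 10-100 μM for 4 h. Survival read by MTT; IC50 obtained by curve fitting.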
For orientation: Formazan colour is commonly taken as a measure of viable cells.

For series [5], the system named is dFdC-sensitive cancer cell lines. The settings on record: various dFdC-sensitive cancer cell lines; cited from earlier work.
A further series can be described thus: Solubility of DHA-dFdC. The format is physicochemical. The method in brief:
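Indirect aqueous solubility used isopropyl myristate (IPM)/water partitioning. Saturated IPM solution was centrifuged (14,000 rpm, 10 min) and the supernatant measured by HPLC after methanol dilution (A1). Water was added at Vwater/VIPM 10, vortexed 5 min, left 15 min and centrifuged (14,000 rpm, 15 min). The IPM layer was re-assayed (A2) and the partition coefficient calculated from A1, A2 and the volume ratio.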

Take `Cl.Nc1ccn([C@@H]2O[C@H](CO)[C@@H](O)C2(F)F)c(=O)n1` [dFdC, 2′, 2′-difluorodeoxycytidine HCl]: the “Tumor growth compared with vehicle control” value in series [1] is listed as “did not significantly inhibit the tumor growth”. Further, in the series with Panc-1-luc cells, the “Sensitivity of Panc-1 tumor cells” value is listed as “resistant”. Also, the “AUC0 -∞ in pancreas” value in series [2] was 787.71 µg·min/g. In addition, the “Loss of dFdC by deamination” value in series [3] (after intravenous administration) is on record as “about 90%”. In series [3], the “Administered dFdC excreted in the urine” value is “More than 99%” and the “Unchanged dFdC in the urine” value is listed as 5%. Also, in series [4] (IP twice a week, DHA-dFdC 50 mg/kg, dFdC molar equivalent), the Tumor growth result is on record as “did not show significant activity”. In addition, in [4] (compared with untreated mice), the “Cleaved lamin-A positive staining in tumors” value is on record as “not different from that in mice that were left untreated”.

Take `CC/C=C\C/C=C\C/C=C\C/C=C\C/C=C\C/C=C\CCC(=O)O[C@@H](C(=O)O[C@H]1C[C@@]2(O)[C@@H](OC(=O)c3ccccc3)[C@@H]3[C@]4(OC(C)=O)CO[C@@H]4C[C@H](O)[C@@]3(C)C(=O)[C@H](OC(C)=O)C(=C1C)C2(C)C)[C@@H](NC(=O)c1ccccc1)c1ccccc1` [DHA-paclitaxel conjugate]: the “Cytotoxicity compared with paclitaxel” value in the series on tumor cells in culture was “not more cytotoxic than paclitaxel alone”.

As to `CC/C=C\C/C=C\C/C=C\C/C=C\C/C=C\C/C=C\CCC(=O)O` [DHA, Cis-4,7,10,13,16,19-docosahexaenoic acid], in series [1], the “Tumor growth compared with vehicle control” value was “did not significantly inhibit the tumor growth”. Besides, the “Cytotoxicity after 4 hours of coincubation” value with Panc-02 cells is “did not show significant cytotoxicity”.

As to `CCCCCCCCCCCCCCCCCC(=O)Nc1ccn(C2OC(CO)C(O)C2(F)F)c(=O)n1` (centres unmarked) [4-(N)-stearoyl dFdC], the “Cytotoxicity compared with dFdC” value in [5] is reported as “not significantly more cytotoxic than dFdC”. The Solubility in water in the series “Solubility of DHA-dFdC” (direct method) is 1.38 ± 1.60 µg/mL (≈ 2.61 µM); in “Solubility of DHA-dFdC” (indirect method (IPM/water partitioning), room temperature) it was 1.39 ± 0.10 µg/mL (≈ 2.62 µM).
